Laboratory results published in ChEMBL document CHEMBL5042558, “Selective Macrocyclic Inhibitors of DYRK1A/B” (ACS Med Chem Lett, 2022).
pIC50: −log10 of the molar value. Blank lines part the entries; values can stand above or below the compound they belong to. Activity calls are given as the source filed them. The calls are words filed in the database; no cut-off is given here.

Experiments:
[1] = target: Serine/threonine-protein kinase Sgk1 (Homo sapiens, UniProt O00141); test: Inhibition of SGK (unknown origin) at 1 uM by kinome scan method
CAL-27 [2] = test: Induction of apoptosis in human CAL-27 cells assessed as decrease in AKT phosphorylation at S473 residue at 1 uM after 24 hrs by Immunoblot analysis relative to control; assay type: functional; design: scale not given: the % may be the effect or the level left
CAL-27 [3] = test: Induction of apoptosis in human CAL-27 cells assessed as decrease in AKT phosphorylation at S473 residue at 10 uM after 24 hrs by Immunoblot analysis relative to control; assay type: functional; design: scale not given: the % may be the effect or the level left
[4] = AUC (0-infinity) in C57BL/6 mouse at 2 mg/kg, iv measured upto 8 hrs by LC-MS/MS analysis; assay type: ADME, organism-based; design: route intravenous, dose 2 mg/kg, time <=8; conditions: in vivo
FaDu = test: Antiproliferative activity against human FaDu cells assessed as reduction in cell viability at 10 uM measured after 72 hrs by Celltiter-Glo luminescent assay; assay type: functional
HEK-293T = test: Antiproliferative activity against human HEK293T cells assessed as reduction in cell viability at 10 uM measured after 72 hrs by Celltiter-Glo luminescent assay; assay type: toxicity, cell-based
CAL-27 [5] = test: Induction of apoptosis in human CAL-27 cells assessed as PARP level at 1 uM after 24 hrs by Immunoblot analysis relative to control; assay type: functional
[6] = target: Mitogen-activated protein kinase 10 (Homo sapiens, UniProt P53779); test: Inhibition of JNK3 (unknown origin) in human CAL-27 cells measured after 6 hrs by select screen kinase assay; assay type: cell-based
Focal adhesion kinase 1 [7] = target: T1, Focal adhesion kinase 1 (Homo sapiens, UniProt Q05397); test: Inhibition of FAK (unknown origin) at 1 uM by kinome scan method
[8] = Clearance in C57BL/6 mouse at 2 mg/kg, iv measured upto 8 hrs by LC-MS/MS analysis; assay type: ADME, organism-based; conditions: in vivo
CAL-27 [9] = test: Induction of apoptosis in human CAL-27 cells assessed as decrease in AKT phosphorylation at S473 residue at 5 uM after 24 hrs by Immunoblot analysis relative to control; assay type: functional; design: scale not given: the % may be the effect or the level left
CAL-27 [10] = test: Induction of apoptosis in human CAL-27 cells assessed as BCL-xL level at 1 uM after 24 hrs by Immunoblot analysis relative to control; assay type: functional
CAL-27 [11] = test: Induction of apoptosis in human CAL-27 cells assessed as decrease in AKT phosphorylation at S473 residue at 0.5 uM after 24 hrs by Immunoblot analysis relative to control; assay type: functional; design: scale not given: the % may be the effect or the level left
[12] = target: Mitogen-activated protein kinase 8 (Homo sapiens, UniProt P45983); test: Inhibition of JNK1 (unknown origin) in human CAL-27 cells measured after 6 hrs by select screen kinase assay; assay type: cell-based
[13] = target: Dual specificity mitogen-activated protein kinase kinase 4 (Homo sapiens, UniProt P45985); test: Inhibition of MEK4 (unknown origin) at 1 uM by kinome scan method
[14] = AUC (0-infinity) in C57BL/6 mouse at 10 mg/kg, po measured upto 8 hrs by LC-MS/MS analysis; assay type: ADME, organism-based; design: route oral, dose 10 mg/kg, time <=8; conditions: C57BL/6, mouse, in vivo
CAL-27 [15] = test: Induction of apoptosis in human CAL-27 cells assessed as increase in cleaved-PARP level at 1 uM after 24 hrs by Immunoblot analysis relative to control; assay type: functional
Misshapen-like kinase 1 = Misshapen-like kinase 1 (Homo sapiens, UniProt Q8N4C8); test: Inhibition of MINK1 (unknown origin) at 1 uM by kinome scan method
[16] = target: Ribosomal protein S6 kinase alpha-1 (Homo sapiens, UniProt Q15418); test: Inhibition of RSK1 (unknown origin) in human CAL-27 cells measured after 6 hrs by select screen kinase assay; assay type: cell-based
[17] = target: Mitogen-activated protein kinase 9 (Homo sapiens, UniProt P45984); test: Inhibition of JNK2 (unknown origin) in human CAL-27 cells measured after 6 hrs by select screen kinase assay; assay type: cell-based
[18] = Cmax in C57BL/6 mouse at 10 mg/kg, po measured upto 8 hrs by LC-MS/MS analysis; assay type: ADME, organism-based; design: route oral, dose 10 mg/kg, time <=8; conditions: in vivo
[19] = Cmax in C57BL/6 mouse at 2 mg/kg, iv measured upto 8 hrs by LC-MS/MS analysis; assay type: ADME, organism-based; design: route intravenous, dose 2 mg/kg, time <=8; conditions: in vivo
CAL-27 [20] = test: Induction of apoptosis in human CAL-27 cells assessed as increase in cleaved-PARP level at 10 uM after 24 hrs by Immunoblot analysis relative to control; assay type: functional
[21] = target: T2, Ribosomal protein S6 kinase alpha-3 (Homo sapiens, UniProt P51812); test: Inhibition of RSK2 (unknown origin) in human CAL-27 cells measured after 6 hrs by select screen kinase assay; assay type: cell-based
CAL-27 [22] = test: Induction of apoptosis in human CAL-27 cells assessed as PARP level at 10 uM after 24 hrs by Immunoblot analysis relative to control; assay type: functional
[23] = target: Ribosomal protein S6 kinase alpha-6 (Homo sapiens, UniProt Q9UK32); test: Inhibition of RSK4 (unknown origin) at 1 uM by kinome scan method
CAL-27 [24] = test: Induction of apoptosis in human CAL-27 cells assessed as decrease in FOXO3A phosphorylation at serine 253 residue at 5 uM after 24 hrs by Immunoblot analysis relative to control; assay type: functional; design: scale not given: the % may be the effect or the level left
[25] = Half life in C57BL/6 mouse at 10 mg/kg, po measured upto 8 hrs by LC-MS/MS analysis; assay type: ADME, organism-based; conditions: in vivo
Focal adhesion kinase 1 [26] = target: T1, Focal adhesion kinase 1; test: Inhibition of FAK (unknown origin) in human CAL-27 cells measured after 6 hrs by select screen kinase assay; assay type: cell-based
[27] = target: Ribosomal protein S6 kinase alpha-2 (Homo sapiens, UniProt Q15349); test: Inhibition of RSK3 (unknown origin) in human CAL-27 cells measured after 6 hrs by select screen kinase assay; assay type: cell-based
[28] = Clearance in C57BL/6 mouse at 10 mg/kg, po measured upto 8 hrs by LC-MS/MS analysis; assay type: ADME, organism-based; conditions: in vivo
CAL-27 [29] = test: Antiproliferative activity against human CAL-27 cells assessed as reduction in cell viability at 10 uM measured after 72 hrs by Celltiter-Glo luminescent assay; assay type: functional
[30] = Oral bioavailability in C57BL/6 mouse at 10 mg/kg measured upto 8 hrs by LC-MS/MS analysis; assay type: ADME, organism-based; conditions: C57BL/6, mouse, in vivo
[31] = target: T2, Ribosomal protein S6 kinase alpha-3; test: Inhibition of RSK2 (unknown origin) at 1 uM by kinome scan method
[32] = target: Mitogen-activated protein kinase kinase kinase 19 (Homo sapiens, UniProt Q56UN5); test: Inhibition of YSK4 (unknown origin) at 1 uM by kinome scan method
CAL-27 [33] = test: Induction of apoptosis in human CAL-27 cells assessed as decrease in FOXO3A phosphorylation at serine 253 residue at 0.5 uM after 24 hrs by Immunoblot analysis relative to control; assay type: functional; design: scale not given: the % may be the effect or the level left
CAL-27 [34] = test: Induction of apoptosis in human CAL-27 cells assessed as decrease in FOXO3A phosphorylation at serine 253 residue at 10 uM after 24 hrs by Immunoblot analysis relative to control; assay type: functional; design: scale not given: the % may be the effect or the level left
CAL-27 [35] = test: Induction of apoptosis in human CAL-27 cells assessed as BCL-xL level at 10 uM after 24 hrs by Immunoblot analysis relative to control; assay type: functional
CAL-27 [36] = test: Induction of apoptosis in human CAL-27 cells assessed as decrease in FOXO3A phosphorylation at serine 253 residue at 1 uM after 24 hrs by Immunoblot analysis relative to control; assay type: functional; design: scale not given: the % may be the effect or the level left
[37] = Half life in C57BL/6 mouse at 2 mg/kg, iv measured upto 8 hrs by LC-MS/MS analysis; assay type: ADME, organism-based; conditions: in vivo
[38] = target: Dual specificity tyrosine-phosphorylation-regulated kinase 1B (Homo sapiens, UniProt Q9Y463); test: Inhibition of DYRK1B (unknown origin) measured after 6 hrs in presence of ATP by Z'-LYTE assay
[39] = target: Cyclin-dependent kinase 19 (Homo sapiens) (UniProt Q9BWU1); test: Inhibition of […] (unknown origin) in human CAL-27 cells measured after 6 hrs by select screen kinase assay; assay type: cell-based
Summary of the method: (§1)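 Cellular kinase profiling by KiNativ in CAL27 head and neck squamous carcinoma cells. Cells were treated with compound at 1 μM for 6 h, then kinase engagement was profiled across the kinome by KiNativ.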

[40] = target: Cyclin-dependent kinase 8 (Homo sapiens) (UniProt P49336); test: Inhibition of CDK8 (unknown origin) in human CAL-27 cells measured after 6 hrs by select screen kinase assay; assay type: cell-based; summary of the method: as §1
Sequence of Cyclin-dependent kinase 8 (Homo sapiens) (P49336 whole entry): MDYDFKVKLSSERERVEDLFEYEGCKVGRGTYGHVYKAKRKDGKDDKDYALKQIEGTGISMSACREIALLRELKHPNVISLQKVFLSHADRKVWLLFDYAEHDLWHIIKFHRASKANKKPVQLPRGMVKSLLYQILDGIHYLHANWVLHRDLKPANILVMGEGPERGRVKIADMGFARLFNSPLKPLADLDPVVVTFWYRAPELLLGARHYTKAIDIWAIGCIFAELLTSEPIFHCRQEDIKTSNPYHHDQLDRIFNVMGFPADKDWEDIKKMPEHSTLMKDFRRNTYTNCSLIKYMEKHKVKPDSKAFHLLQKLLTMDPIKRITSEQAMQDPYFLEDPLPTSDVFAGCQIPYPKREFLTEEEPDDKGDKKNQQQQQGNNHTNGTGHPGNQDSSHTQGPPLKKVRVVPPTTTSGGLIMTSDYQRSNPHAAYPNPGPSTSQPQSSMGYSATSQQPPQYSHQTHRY

Sequence of Dual specificity tyrosine-phosphorylation-regulated kinase 1B (Q9Y463 whole entry): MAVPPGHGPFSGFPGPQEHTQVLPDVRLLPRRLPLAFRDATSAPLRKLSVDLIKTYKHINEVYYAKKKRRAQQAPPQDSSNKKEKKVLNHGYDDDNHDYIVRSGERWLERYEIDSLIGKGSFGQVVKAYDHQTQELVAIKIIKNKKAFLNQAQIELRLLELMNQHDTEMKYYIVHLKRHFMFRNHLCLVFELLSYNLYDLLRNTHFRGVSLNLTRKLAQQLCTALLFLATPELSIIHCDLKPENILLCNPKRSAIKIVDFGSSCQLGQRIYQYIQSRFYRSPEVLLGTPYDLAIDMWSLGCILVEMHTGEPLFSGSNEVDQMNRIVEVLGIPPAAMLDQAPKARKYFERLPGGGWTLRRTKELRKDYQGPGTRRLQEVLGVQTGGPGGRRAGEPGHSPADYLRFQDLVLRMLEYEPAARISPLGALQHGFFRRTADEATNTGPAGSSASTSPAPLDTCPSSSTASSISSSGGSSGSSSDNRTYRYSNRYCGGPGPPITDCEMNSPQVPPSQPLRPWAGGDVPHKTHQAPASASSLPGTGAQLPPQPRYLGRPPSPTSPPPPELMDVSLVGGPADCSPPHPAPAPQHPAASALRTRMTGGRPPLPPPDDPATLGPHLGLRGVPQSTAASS
T2 sequence (P51812 whole entry): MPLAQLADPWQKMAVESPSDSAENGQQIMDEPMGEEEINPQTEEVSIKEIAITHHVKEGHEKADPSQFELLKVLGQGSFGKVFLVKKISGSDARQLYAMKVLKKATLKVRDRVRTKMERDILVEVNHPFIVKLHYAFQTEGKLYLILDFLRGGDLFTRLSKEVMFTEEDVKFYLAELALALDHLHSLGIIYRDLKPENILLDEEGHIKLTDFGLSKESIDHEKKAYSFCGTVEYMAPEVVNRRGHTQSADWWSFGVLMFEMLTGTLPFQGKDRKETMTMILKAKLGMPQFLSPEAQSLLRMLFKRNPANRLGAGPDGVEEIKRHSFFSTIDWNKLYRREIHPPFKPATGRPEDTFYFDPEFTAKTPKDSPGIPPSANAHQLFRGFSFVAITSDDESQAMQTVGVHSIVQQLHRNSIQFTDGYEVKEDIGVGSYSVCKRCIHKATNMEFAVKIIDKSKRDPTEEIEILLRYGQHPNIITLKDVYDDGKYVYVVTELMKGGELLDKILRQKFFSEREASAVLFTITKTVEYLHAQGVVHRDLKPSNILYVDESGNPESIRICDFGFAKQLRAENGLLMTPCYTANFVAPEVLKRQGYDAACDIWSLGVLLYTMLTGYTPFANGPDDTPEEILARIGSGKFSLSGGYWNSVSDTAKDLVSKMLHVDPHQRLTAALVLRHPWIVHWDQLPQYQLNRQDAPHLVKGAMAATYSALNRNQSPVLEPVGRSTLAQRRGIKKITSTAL
T1 sequence (Q05397 whole entry): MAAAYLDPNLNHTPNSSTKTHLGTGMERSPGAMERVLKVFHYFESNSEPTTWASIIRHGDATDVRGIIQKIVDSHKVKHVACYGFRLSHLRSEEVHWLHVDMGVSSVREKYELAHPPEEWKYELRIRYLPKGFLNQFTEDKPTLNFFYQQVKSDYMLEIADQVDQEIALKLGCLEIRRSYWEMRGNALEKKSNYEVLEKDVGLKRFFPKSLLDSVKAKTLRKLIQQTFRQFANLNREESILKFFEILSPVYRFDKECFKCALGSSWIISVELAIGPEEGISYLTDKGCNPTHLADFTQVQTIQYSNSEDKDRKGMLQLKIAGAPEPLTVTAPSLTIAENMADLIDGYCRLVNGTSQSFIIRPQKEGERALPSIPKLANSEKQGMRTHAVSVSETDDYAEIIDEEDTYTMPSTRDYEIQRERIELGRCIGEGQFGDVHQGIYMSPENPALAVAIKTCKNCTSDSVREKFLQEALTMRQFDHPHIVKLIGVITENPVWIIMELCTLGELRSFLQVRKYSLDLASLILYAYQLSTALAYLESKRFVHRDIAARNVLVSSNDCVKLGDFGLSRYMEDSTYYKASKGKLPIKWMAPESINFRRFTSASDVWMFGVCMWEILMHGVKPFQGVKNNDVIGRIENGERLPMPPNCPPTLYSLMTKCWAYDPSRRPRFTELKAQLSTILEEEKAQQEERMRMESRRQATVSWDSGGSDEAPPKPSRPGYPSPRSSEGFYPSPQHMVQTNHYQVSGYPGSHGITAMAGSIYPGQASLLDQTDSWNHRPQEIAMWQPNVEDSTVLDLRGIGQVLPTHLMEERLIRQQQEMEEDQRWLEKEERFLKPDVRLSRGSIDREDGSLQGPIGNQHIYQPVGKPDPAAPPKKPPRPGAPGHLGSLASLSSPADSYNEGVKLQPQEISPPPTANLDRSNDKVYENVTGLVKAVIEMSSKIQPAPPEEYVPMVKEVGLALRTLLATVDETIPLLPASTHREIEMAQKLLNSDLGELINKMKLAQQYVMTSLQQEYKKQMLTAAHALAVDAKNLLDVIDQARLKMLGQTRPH
Sequence of Mitogen-activated protein kinase kinase kinase 19 (Q56UN5 whole entry): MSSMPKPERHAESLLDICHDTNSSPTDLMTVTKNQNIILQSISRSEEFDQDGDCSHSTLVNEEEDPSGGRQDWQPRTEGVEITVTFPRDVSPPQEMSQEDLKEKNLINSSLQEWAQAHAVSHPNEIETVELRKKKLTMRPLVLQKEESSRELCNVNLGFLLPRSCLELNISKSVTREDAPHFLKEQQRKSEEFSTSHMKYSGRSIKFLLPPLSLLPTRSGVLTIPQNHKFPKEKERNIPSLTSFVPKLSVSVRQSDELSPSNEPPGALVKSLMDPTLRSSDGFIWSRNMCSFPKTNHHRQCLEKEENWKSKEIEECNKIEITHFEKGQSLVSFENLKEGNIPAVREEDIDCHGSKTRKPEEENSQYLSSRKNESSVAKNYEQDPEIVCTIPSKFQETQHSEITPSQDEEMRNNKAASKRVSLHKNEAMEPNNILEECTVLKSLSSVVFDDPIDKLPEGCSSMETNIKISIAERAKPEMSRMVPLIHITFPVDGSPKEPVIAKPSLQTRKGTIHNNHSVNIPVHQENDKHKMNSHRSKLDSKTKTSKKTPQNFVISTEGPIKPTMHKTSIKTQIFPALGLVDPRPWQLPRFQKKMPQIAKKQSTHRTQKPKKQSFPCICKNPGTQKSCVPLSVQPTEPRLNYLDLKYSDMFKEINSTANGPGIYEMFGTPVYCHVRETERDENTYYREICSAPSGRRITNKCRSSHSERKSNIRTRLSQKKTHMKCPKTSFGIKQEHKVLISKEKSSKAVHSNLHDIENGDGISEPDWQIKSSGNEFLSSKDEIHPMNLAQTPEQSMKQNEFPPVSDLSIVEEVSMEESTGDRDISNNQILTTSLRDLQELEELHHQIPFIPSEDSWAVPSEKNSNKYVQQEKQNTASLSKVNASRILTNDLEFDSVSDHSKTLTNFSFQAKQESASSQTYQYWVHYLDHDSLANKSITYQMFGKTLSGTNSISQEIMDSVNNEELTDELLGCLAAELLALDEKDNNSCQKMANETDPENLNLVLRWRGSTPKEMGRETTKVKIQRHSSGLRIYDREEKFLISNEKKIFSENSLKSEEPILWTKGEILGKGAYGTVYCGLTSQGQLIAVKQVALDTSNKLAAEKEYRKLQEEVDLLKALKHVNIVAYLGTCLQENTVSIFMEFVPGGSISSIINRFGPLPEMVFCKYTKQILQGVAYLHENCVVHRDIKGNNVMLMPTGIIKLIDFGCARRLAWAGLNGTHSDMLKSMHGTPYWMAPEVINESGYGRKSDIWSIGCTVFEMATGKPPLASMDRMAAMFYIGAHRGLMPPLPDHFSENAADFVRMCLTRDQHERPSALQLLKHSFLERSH
Sequence of Cyclin-dependent kinase 19 (Homo sapiens) (Q9BWU1 whole entry): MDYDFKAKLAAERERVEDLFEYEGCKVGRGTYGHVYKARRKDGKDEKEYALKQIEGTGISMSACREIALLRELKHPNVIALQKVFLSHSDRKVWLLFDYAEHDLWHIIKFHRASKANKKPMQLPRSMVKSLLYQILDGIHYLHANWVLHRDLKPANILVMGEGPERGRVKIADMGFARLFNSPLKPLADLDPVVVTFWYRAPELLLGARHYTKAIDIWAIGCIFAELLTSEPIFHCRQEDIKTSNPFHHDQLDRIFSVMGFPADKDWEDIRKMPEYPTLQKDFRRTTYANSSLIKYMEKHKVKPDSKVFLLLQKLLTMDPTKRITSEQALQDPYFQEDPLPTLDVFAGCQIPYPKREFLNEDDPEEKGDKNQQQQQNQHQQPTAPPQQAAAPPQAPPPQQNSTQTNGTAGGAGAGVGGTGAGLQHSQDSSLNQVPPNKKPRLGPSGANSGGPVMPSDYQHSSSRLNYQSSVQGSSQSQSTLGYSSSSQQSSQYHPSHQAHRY

SMILES: CN1Cc2nn(C)c(C#N)c2-c2cc3c(c[nH]c3nn2)-c2cn(nc2C(F)(F)F)CCCC1=O
- pIC50 [38]: 5.52

SMILES: COc1ccc2c(c1)[nH]c1c(C)nccc12 [HARMINE]
- Activity (CAL-27 [2]): 93%
- inhibition [39]: Active
- Activity (CAL-27 [3]): 143%
- inhibition [40]: Active
- Activity (FaDu): inactive
- Activity (HEK-293T): Active
- Activity (CAL-27 [5]): 113%
- Activity (CAL-27 [9]): 133%
- Activity (CAL-27 [10]): 92%
- Activity (CAL-27 [11]): 64%
- Activity (CAL-27 [15]): 139%
- Activity (CAL-27 [20]): 210%
- Activity (CAL-27 [22]): 141%
- Activity (CAL-27 [24]): 110%
- Activity (CAL-27 [33]): 82%
- Activity (CAL-27 [34]): 90%
- Activity (CAL-27 [35]): 93%
- Activity (CAL-27 [36]): 107%

SMILES: CN1Cc2nn(C)cc2-c2cnc3[nH]cc(c3c2)-c2cnn(c2)CCCCC1=O
- pIC50 [38]: 6.82

SMILES: CN1Cc2nn(C)c(C#N)c2-c2cnc3[nH]cc(c3n2)-c2cn(nc2C(F)(F)F)CCCC1=O
- pIC50 [38]: 7.74

Continued, in another order:

- pIC50 [1]: 6.16
- AUC(0-inf) [4]: 8950 ng·h/mL
- pIC50 [6]: < 5.00
- pIC50 (Focal adhesion kinase 1 [7]): 6.68
- clearance [8]: 5.9 mL/min/kg
- pIC50 [12]: 5.95
- pIC50 [13]: 6.88
- AUC(0-inf) [14]: 5770 ng·h/mL
- pIC50 (Misshapen-like kinase 1): 6.94
- pIC50 [16]: 7.09
- pIC50 [17]: 5.96
- Cmax [18]: 6.4 µM
- Cmax [19]: 34.1 µM
- pIC50 [21]: 7.10
- pIC50 [23]: 7.43
- half-life [25]: 2.4 h
- pIC50 (Focal adhesion kinase 1 [26]): 7.05
- pIC50 [27]: 7.21
- CL/F [28]: 29.3 mL/min/kg
- bioavailability [30]: 12.3%
- pIC50 [31]: 6.74
- pIC50 [32]: 5.79
- half-life [37]: 1.2 h
SMILES: CN1Cc2nn(C)c(C#N)c2-c2cnc3[nH]c(F)c(c3c2)-c2cn(nc2C(F)(F)F)CCCC1=O
- Activity (CAL-27 [2]): 85%
- Activity (CAL-27 [3]): 63%
- Activity (FaDu): 40%
- Activity (HEK-293T): Non-Toxic
- Activity (CAL-27 [5]): 104%
- Activity (CAL-27 [9]): 74%
- Activity (CAL-27 [10]): 61%
- Activity (CAL-27 [11]): 81%
- Activity (CAL-27 [15]): 128%
- Activity (CAL-27 [20]): 540%
- Activity (CAL-27 [22]): 93%
- Activity (CAL-27 [24]): 10%
- Activity (CAL-27 [29]): 45%
- Activity (CAL-27 [33]): 56%
- Activity (CAL-27 [34]): 38%
- Activity (CAL-27 [35]): 58%
- Activity (CAL-27 [36]): 49%

- pIC50 [38]: 6.03
SMILES: CN1Cc2nn(C)c(C#N)c2-c2cnc3[nH]nc(c3c2)-c2cn(nc2C(F)(F)F)CCCC1=O
